{
  "source": "ChEMBL document CHEMBL3425481",
  "about": "“Design, synthesis and anticancer activity of matrine-1H-1,2,3-triazole-chalcone conjugates” (Bioorg Med Chem Lett, 2015)",
  "key": {"[1]": {"test": "Antiproliferative activity against human Bel7402 cells assessed as inhibition of cell proliferation incubated for 48 hrs by CCK8 assay", "type": "functional, cell-based", "conditions": "Bel-7402, 48 h", "how_it_was_run": "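Human A549 lung, Hela cervical, Bel-7402 hepatocellular and MCF-7 breast cancer cells, plus mouse embryo fibroblast NIH3T3, tested for anti-proliferative activity by CCK-8 assay. For the matrine combination tests, the chalcone and matrine were used at a 1:1 molar ratio; values given as IC50.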"}, "[2]": {"test_system": "A549", "test": "Antitumor activity against human A549 cells xenografted in Balb/ca-nu mouse assessed as tumor growth inhibition at 5 mg/kg, iv dosed every 3 days for total of 7 dosing rounds measured on day 18 after treatment", "type": "functional", "conditions": "read-out: TGI", "how_it_was_run": "(§1)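 A549 xenograft in mice, dosed by tail vein injection every 3 days; vehicle saline plus 0.2% Tween 80. n = 8 per treatment group, 6 in the vehicle group. Mean ± SE.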"}, "[3]": {"test_system": "A549", "test": "Antitumor activity against human A549 cells xenografted in Balb/ca-nu mouse assessed as tumor growth inhibition at 2.5 mg/kg, iv dosed every 3 days for total of 7 dosing rounds measured on day 16 after treatment", "type": "functional", "conditions": "read-out: TGI", "how_it_was_run": "as §1"}, "[4]": {"test_system": "A549", "test": "Antitumor activity against human A549 cells xenografted in Balb/ca-nu mouse assessed as tumor growth inhibition at 10 mg/kg, iv dosed every 3 days for total of 7 dosing rounds measured on day 16 after treatment", "type": "functional", "conditions": "read-out: TGI", "how_it_was_run": "as §1"}, "[5]": {"test_system": "A549", "test": "Antitumor activity against human A549 cells xenografted in Balb/ca-nu mouse assessed as tumor growth inhibition at 2.5 mg/kg, iv dosed every 3 days for total of 7 dosing rounds measured on day 14 after treatment", "type": "functional", "conditions": "read-out: TGI", "how_it_was_run": "as §1"}, "[6]": {"test_system": "A549", "test": "Antitumor activity against human A549 cells xenografted in Balb/ca-nu mouse assessed as tumor growth inhibition at 5 mg/kg, iv dosed every 3 days for total of 7 dosing rounds measured on day 12 after treatment", "type": "functional", "conditions": "read-out: TGI", "how_it_was_run": "as §1"}, "[7]": {"test_system": "A549", "test": "Antitumor activity against human A549 cells xenografted in Balb/ca-nu mouse assessed as tumor growth inhibition at 10 mg/kg, iv dosed every 3 days for total of 7 dosing rounds measured on day 8 after treatment", "type": "functional, organism-based", "parameters": "dose 10 mg/kg", "how_it_was_run": "as §1"}, "[8]": {"test_system": "A549", "test": "Induction of apoptosis in human A549 cells assessed as viable cells level at 2 times antiproliferative IC50 incubated for 24 hrs by Annexin V-FITC/propidium iodide double staining based flow cytometry (reference value: 99.7%)", "type": "functional"}, "[9]": {"test_system": "A549", "test": "Antitumor activity against human A549 cells xenografted in Balb/ca-nu mouse assessed as tumor growth inhibition at 5 mg/kg, iv dosed every 3 days for total of 7 dosing rounds measured on day 10 after treatment", "type": "functional", "conditions": "read-out: TGI", "how_it_was_run": "as §1"}},
  "note": "Activity calls are given as the source filed them. The rule behind the calls is not given here.",
  "data": [
    {"smiles": "O=C(/C=C/c1cccc(Cl)c1)c1ccc(OCc2cn([C@H]3CC(=O)N4C[C@@H]5CCCN6CCC[C@@H]([C@H]56)[C@H]4C3)nn2)cc1O", "values": [
      {"measurement": "IC50", "setting": "[1]", "value": 5.6, "unit": "µM"},
      {"measurement": "inhibition in vivo at 5 mg/kg", "setting": "[2]", "value": 60.5, "unit": "%"},
      {"measurement": "inhibition in vivo at 2.5 mg/kg", "setting": "[3]", "value": 33.2, "unit": "%"},
      {"measurement": "inhibition in vivo at 10 mg/kg", "setting": "[4]", "value": 83.7, "unit": "%"},
      {"measurement": "inhibition in vivo at 2.5 mg/kg", "setting": "[5]", "value": 23.3, "unit": "%"},
      {"measurement": "inhibition in vivo at 5 mg/kg", "setting": "[6]", "value": 34.8, "unit": "%"},
      {"measurement": "TGI", "setting": "[7]", "value": "Active"},
      {"measurement": "Activity", "setting": "[8]", "value": 30.1, "unit": "%"},
      {"measurement": "inhibition in vivo at 5 mg/kg", "setting": "[9]", "value": 29, "unit": "%"}
    ]}
  ]
}
